This is an account of results in ChEMBL document CHEMBL4513216, “Probing the Open Global Health Chemical Diversity Library for Multistage-Active Starting Points for Next-Generation Antimalarials” (ACS Infect Dis, 2020).

The data set is described as follows: Toxicity liver stage against HepG2, at 10uM. The settings on record: human, HepG2-A16-CD81EGFP cells; read-out: INHIBITION
Also noted: test concentration 10 uM, cell line HepG2-A16-CD81EGFP. In kind it is cell-based. In outline: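 Uninfected HepG2-A16-CD81EGFP cells, 3 × 10^3 per well, 1536-well, plated on prespotted compound at 10 μM final, parasite-free screening media added to match infected plates; puromycin 10 μM positive, DMSO 0.5% negative; run in parallel with 48 h PbLuc assay at 37 °C, 5% CO2; viability by CellTiter-Glo luminescence, normalized to controls.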
In the case of `COCCCNS(=O)(=O)c1ccc(N2CCCCS2(=O)=O)cc1`, the cytotoxicity at 10 µM is 0.308%. Then `CN(C)C(=O)c1cccc(CNc2ccc(C#N)cn2)c1`, with -4.73%.

For `N#Cc1nc(COc2ccc3c(c2)OCO3)oc1NC1CCCCC1`, the cytotoxicity at 10 µM is -41.4%. On to `Cc1cnc2c(c1NCc1cccnc1)c(=O)n(C)c(=O)n2C`, for which the cytotoxicity at 10 µM was -2.02%.

As to `O=C(NCC1CCN(c2ncccn2)CC1)c1cnccn1`, the cytotoxicity at 10 µM was 2.84%. Next, `O=S(=O)(NCC(O)c1ccc(C(F)(F)F)cc1)C1CC1` (stereo not given): -6.9%; `COCC1c2nnn(CC3CC3)c2CCN1C(=O)c1sccc1C` (stereo not given): -147%; `CC(C)c1cccc(NC(=O)Cn2c(=O)n(C)c(=O)c3sccc32)c1`: 42%. Next, `COC(=O)c1cccc(C(=O)N2CCN(c3cccc(C)c3C)CC2)n1`: 79.9%. With `CC(C(=O)NN1CCOCC1)n1nc(C(F)(F)F)c(Cl)c1C1CC1` (stereo not given), the cytotoxicity at 10 µM is -0.37%.

For the compound `CCc1nccn1CC(=O)Nc1cccc(N2CCCC2)c1`, the cytotoxicity at 10 µM is 17.1%. Then `Fc1ccc(Cc2cccc(C3CCN(C4CCOCC4)CC3)n2)cc1`, with 4.3%. Then `CCn1cc(C(=O)N2CCOC(c3nc(-c4cccs4)no3)C2)cn1` (stereo not given), with 2.91%; and `CC(=O)N1C[C@@H](c2ccsc2)[C@@H]2CN(Cc3ccccc3Cl)CC[C@@H]21`, with 3.16%.

As to `O=C(CCC1CCCC1)N1CCC(c2ncc3c(n2)CCNC3)CC1`, the cytotoxicity at 10 µM is -3.91%.

As for `CC(c1ccccc1F)N(CC(N)=O)C1CC1` (stereo not given), the cytotoxicity at 10 µM is -46.3%. Next, `Cc1nc(NS(=O)(=O)c2cccc(F)c2C)no1`: 5.3%; `Cc1noc(C)c1CN1CCN(Cc2nc(C3CC3)no2)CC1`: 31.4%. Then `Cn1nccc1C1CCN(Cc2ccn(-c3ccccc3)n2)CC1`, with 17.3%; and `CS(=O)(=O)C1(C(=O)NC2CCc3nccn3C2)CCCC1` (stereo not given), with -14%.

Take `O=C(c1cc(-c2ccccc2)nc2onc(C3CC3)c12)N1CC[C@H](O)C1`: the cytotoxicity at 10 µM is -36.7%. Then `Fc1ccc(NCc2ccncc2)c(OC(F)F)c1`, with 10.5%. Next, `COCCCSc1ccc(NCc2ccc(C)cn2)cc1`: 15.8%.

Turning to `Cc1c(NCc2ccc(C#N)cc2)cccc1S(=O)(=O)NC1CC1`, the cytotoxicity at 10 µM was 20.9%. Next, `Cc1cnn(Cc2cc(F)ccc2F)c1NC(=O)C1CCOCC1`: -0.303%; `NC(=O)c1ccc(N2CCCCC2)c(NC(=O)c2ccc(F)cc2Cl)c1`: -4.2%. Then `O=C(c1cccnc1)N1CCCC1C1CCN(Cc2ccccc2)CC1` (stereo not given), with -3.24%.

In the case of `CCOC(=O)N1CCN(C(=O)c2sc(-c3ccccc3)nc2C)CC1`, the cytotoxicity at 10 µM was -3.08%. Next, `O=S(=O)(NCC1COCCO1)c1ccc(C2CCCCC2)cc1` (stereo not given): 27.5%.

As to `Cc1cc(C)c(CNC(=O)NCC2Cc3ccccc3O2)c(=O)[nH]1` (stereo not given), the cytotoxicity at 10 µM was -5.21%. Next, `CN1CCC(CN(C)S(=O)(=O)CC2CCCCC2)CC1`: 0.304%; `COc1ccc(C(C)NC(=O)N2CCNC(=O)CC2)cc1F` (stereo not given): 13.5%. For the compound `Cc1ncccc1CNCC1COC2(CCCCC2)O1` (stereo not given), the cytotoxicity at 10 µM is -149%.

For the compound `c1cncc(-c2nnc(C3(c4ccc5c(c4)OCO5)CCOCC3)o2)c1`, the cytotoxicity at 10 µM stood at 4.02%. Then `CO[C@H]1CN(C(=O)OC(C)(C)C)CC1NCc1ccco1` (stereo not given in full), with -46.9%; and `O=C(c1ccccc1)N1CCCN(C(=O)c2ncncc2Cl)CC1`, with 4.26%.

Turning to `CNC(=O)c1c(C)cccc1NCc1noc(C2CC2)n1`, the cytotoxicity at 10 µM stood at 29.7%. Then `Cn1ccc(NC(=O)NC2CCCN(c3ccccc3Cl)C2=O)n1` (stereo not given), with -49.4%.

`COc1ccc(CN(C)c2nc3c(cnn3C)c(=O)[nH]2)c(OC)c1`: the cytotoxicity at 10 µM is 58.9%.

Take `CN(C)Cc1noc2c1CN(Cc1ccc[nH]1)CC2`: the cytotoxicity at 10 µM was found to be 7.01%. Then `CN(C)Cc1cncc2c1CCN(CC(=O)N(C)C)C2`, with -99.4%. Next, `CC(C)Nc1nc(-c2ccccc2)nc2c1CCN(C(=O)CC#N)CC2`: -104%; `O=C(N[C@@H]1CN(Cc2ccoc2)C[C@@H]2CCCO[C@@H]21)C1CCC1`: -95.8%. Next, `O=C([C@H]1COC[C@H]2CN(C3CCCC3)C[C@H]21)N1CCOCC1`: -105%. For the compound `Cn1cccc1C(=O)N1CCC2(CC1)CN(c1ccsc1)C(=O)CO2`, the cytotoxicity at 10 µM was -76.9%. Next, `CCc1cc(N(C)Cc2ccnc(C)c2)n2nc(C)c(C)c2n1`: 61.6%. Next, `Cc1nc(CN2CCN(c3nc4c(s3)c(C)nn4C)CC2)cs1`: 15.6%; `Nc1nc2c(c(N3CCN(C(=O)c4cccs4)CC3)n1)CCCC2`: 7.9%. As to `Clc1cc(N2CCN3CCCCC3C2)nc2[nH]ccc12` (stereo not given), the cytotoxicity at 10 µM was -9.74%. As to `C[C@@H]1CN(C2(C(=O)N3CCSCC3)Cc3ccccc3C2)C[C@H](C)O1`, the cytotoxicity at 10 µM was 0.66%. Then `Oc1cccc(CN2CCN(c3nccc(CCC(F)(F)F)n3)CC2)c1`, with -18.7%. Then `O=C(c1coc(COc2cccc3cnccc23)n1)N1CCSCC1`, with -77.9%; and `Cc1cncc(C(=O)N2C[C@@H](C(=O)O)[C@H](C(C)C)C2)c1`, with -4.31%; and `CCC[C@H]1CN(S(=O)(=O)c2ccc(-c3c(C)noc3C)s2)C[C@@H]1N`, with 8.4%. Regarding `COCCNc1ncnc2c1CCN(C(=O)CC1CCC(=O)N1)CC2` (stereo not given), the cytotoxicity at 10 µM amounted to 1.15%. Next, `CCn1ccc(C(=O)N2CCCN(Cc3ccccc3F)CC2)cc1=O`: 9.47%. Then `Cc1noc(C)c1CN(C)c1ncnc2onc(C)c12`, with -20.7%.

Consider `CN(C)CC(Nc1nc(N)nc2c1CCNCC2)c1ccccc1` (stereo not given), for which the cytotoxicity at 10 µM is -2.92%. Take `Cc1ccsc1CN1CCC(n2cc(C(O)c3ccccc3)nn2)CC1` (stereo not given): the cytotoxicity at 10 µM turned out to be 8.69%. On to `Cc1cc(CC(C)NC(=O)Cc2cc(F)ccc2C)[nH]n1` (stereo not given), for which the cytotoxicity at 10 µM is -42.9%. Then `O=C1NCCCC12CCN(Cc1ccc(SC3CCCCC3)o1)C2` (stereo not given), with -3.33%; and `COc1cccc(Cn2ncnc2CCC(C)N2CCN(C)CC2)c1` (stereo not given), with -4.05%; and `CCc1cnc(N)nc1NCc1ccc(OC)cc1OC`, with 14.7%. Regarding `CCOC(=O)CC(NC(=O)c1cn(Cc2ccccc2F)nn1)C(C)C` (stereo not given), the cytotoxicity at 10 µM is -0.99%. Then `c1ccc(C(CC2CN(Cc3c[nH]cn3)CCO2)c2ccccc2)cc1` (stereo not given), with -5.54%; and `NCC(=O)N1CCCCC1c1ccc(F)cc1` (stereo not given), with -43.4%. Then `CCC[C@H]1CN(Cc2cc(C#N)n(C)c2C)C[C@@H]1N(C)C`, with -152%. Take `O=C(c1csnn1)N1CCc2[nH]nc(COc3cccc(Cl)c3)c2C1`: the cytotoxicity at 10 µM is -60%. Then `Cc1nc2ccccc2n1Cc1cc(C(=O)N2C[C@@H](C)O[C@@H](C)C2)no1`, with 25.7%. As for `CN1CC2(CCN(CCOCCO)CC2)CC(c2ccccc2)C1=O` (stereo not given), the cytotoxicity at 10 µM was -9.88%. Then `CC(C)(C)c1nccc(C2(c3ccccc3Cl)CCNCC2)n1`, with -1.15%. Next, `CCCn1cc(-c2ccnc(NC3CCCc4ccccc43)n2)c(C)n1` (stereo not given): 81.4%. Take `CC(=O)c1ccn(CC(=O)Nc2nn(CC3CC3)c3ccccc23)n1`: the cytotoxicity at 10 µM is 9.34%. Regarding `C=Cc1ccc(C(=O)N2CCCC(Nc3ccc(OC)cc3)C2)cc1` (stereo not given), the cytotoxicity at 10 µM is -12%. Next, `CN(C(=O)c1ccccn1)c1nc2c(s1)CCc1c-2cnn1C`: 11.7%; `Cc1cc(C)c2cc(CNCc3ccccc3)c3nn(C)c(=O)n3c2c1`: -1.47%; `CC1CN(C)CCN1C(=O)c1cnn(-c2cccc(Cl)c2)c1` (stereo not given): -8.68%. Next, `c1ccc(CCCN2CCN(c3ccc4nncn4n3)CC2)cc1`: 4.2%. Then `O=C(c1cc(C2CC2)[nH]n1)N1CCN(Cc2ccc(Cl)cc2)CC1`, with 37.2%. Take `NC(=O)c1ccc(CNC(=O)Nc2cn[nH]c2)cc1`: the cytotoxicity at 10 µM is -20.4%. Next, `Cc1nn(C)c(C)c1C1CCCN1Cc1cccc(OCC(N)=O)c1` (stereo not given): -0.192%; `CCc1nc(CN2CCCN(C(=O)CCc3ccco3)CC2)cs1`: 1.42%. Then `O=C(NCC1CCC2(CCNCC2)CO1)c1cnccn1` (stereo not given), with 9.51%. As for `Cc1cccc(C(=O)N2CC[C@]3(C[C@H](OCc4ccccn4)CO3)C2)c1`, the cytotoxicity at 10 µM is -70.9%. Next, `COc1ccc(CN2CCCC3(CCN(c4ccsc4)C3=O)C2)cc1` (stereo not given): 6.92%; `CCN(CC)[C@@H]1CN(C(=O)c2ccc(C#N)cc2)[C@@H]2CCCO[C@H]12`: -151%. Then `CN(C)C(=O)CN1CCc2ncnc(NC3CCC3)c2CC1`, with -94.4%; and `CN(C)C(=O)CN1CCC2(CCCN(Cc3cccnc3)C2)C1=O` (stereo not given), with -103%.

For the compound `Cc1nc(C2(O)CCCNCC2)sc1CCOc1ccc(Cl)cc1` (stereo not given), the cytotoxicity at 10 µM came out at 12.7%. Then `CC(C)CN1C(=O)C2(CCN(CC3CCOCC3)C2)c2ccccc21` (stereo not given), with -71.2%. As for `Cc1ccc2c(n1)N(CCN(C)C)CCN(C(=O)c1cccs1)C2`, the cytotoxicity at 10 µM was -69.8%.

As for `CN(C)[C@@H]1CCN(C(=O)Cc2cccs2)[C@H]1Cc1ccncc1`, the cytotoxicity at 10 µM is -70.1%. Next, `Cn1cccc1C(=O)N1CCC2(CCN2c2ncccn2)C1` (stereo not given): 10.7%; `NC(=O)N1CCc2cc(C(=O)O)c(-c3ccsc3)nc2CC1`: 18.3%; `CCC1=NN2C(=N)C(=Cc3cccn3-c3cccc(Cl)c3)C(=O)N=C2S1`: -5.7%.
